Published values gathered from unrelated publications.
Compare with care: the assays were run in different laboratories.

COc1ccc2[nH]cc(CCNc3nccc(Nc4cccc5c4ccn5C)n3)c2c1  Cmax (mouse; plasma; oral; 28.6 mg/kg): 406 ng/mL
CCCCCCCC(=O)N[C@@H](CCCCN)C(=O)N[C@@H](CCCCN)C(=O)N[C@@H](C)C(=O)N[C@@H](CC(C)C)C(=O)N[C@@H](CCCCN)C(=O)N[C@@H](CC(C)C)C(=O)N[C@@H](C)C(=O)N[C@@H](CCCCN)C(=O)N[C@@H](CCCCN)C(=O)N1CCC[C@H]1C(=O)N[C@@H](CC(C)C)C(=O)N[C@@H](CCCCN)C(=O)N[C@@H](CC(C)C)C(=O)N[C@@H](CC(C)C)C(=O)N[C@@H](CCCCN)C(N)=O  Cmax (female CD-1 mouse; blood; intravenous; 1 mg/kg; single dose): 441 ng/mL
CCC[C@@](N)(CO)CCc1ccc(OCCCCCC(C)C)cc1  Cmax (mouse; plasma; intraperitoneal; 10 mg/kg): 1460 nM
Cc1c(P(=S)(c2ccccc2)c2ccccc2)n2ccccc2[n+]1C/C=C/c1ccccc1.[Br-]  Cmax (mouse; plasma; intraperitoneal; 10 mg/kg): 1500 nM
Cc1cc(C)nc(Nc2ncc(C(=O)NCCc3c(C)[nH]c4ccccc34)cn2)c1  Cmax (C57BL/6 mouse; plasma; intraperitoneal; 4.4 mg/kg): 191 ng/mL
C[C@]12CC[C@H](n3ccnc3)CC1=CC[C@@H]1[C@@H]2CC[C@]2(C)C(n3cnc4ccccc43)=CC[C@@H]12.Cl  Cmax (male CD-1 mouse; plasma; oral; 10 mg/kg): 1270 ng/mL
NCC(=O)Nc1ccc(-n2nc(C(F)(F)F)cc2-c2ccc3c(ccc4ccccc43)c2)cc1  Cmax (mouse; plasma; oral; 80 mg/kg; single dose): 2080 ng/mL
C[C@]12CC[C@H](O)CC1=CC[C@@H]1[C@@H]2CC[C@]2(C)C(n3cnc4ccccc43)=CC[C@@H]12.Cl  Cmax (mouse; plasma; oral; 10 mg/kg): 10.5 ng/mL
CN[C@H](CC(C)C)C(=O)N[C@H]1C(=O)N[C@@H](CC(N)=O)C(=O)N[C@H]2C(=O)NC3C(=O)N[C@H](C(=O)N[C@H](C(=O)NCCC[N+](C)(C)C)c4cc(O)cc(O)c4-c4cc3ccc4O)[C@H](O)c3ccc(c(Cl)c3)Oc3cc2cc(c3OC2OC(CO)C(O)[C@H](O)[C@@H]2O[C@H]2CC(C)(NCc3ccc(-c4ccc(Cl)cc4)cc3)[C@H](O)[C@H](C)O2)Oc2ccc(cc2Cl)[C@H]1O (stereo partly drawn)  Cmax (mouse; plasma; intravenous; 10 mg/kg): 14100 ng/mL
CN1CCCCC1Cn1cc(C(=O)c2cc([N+](=O)[O-])ccc2I)c2ccccc21 (racemic)  Cmax (mouse; plasma; oral; 25 mg/kg): 800 ng/mL
N#Cc1c(Oc2cccc(OS(=O)(=O)CCCC(F)(F)F)c2)cccc1C(F)(F)F  Cmax (mouse; plasma; oral; 5 mg/kg): 172 ng/mL
COc1ncccc1-c1cnn2ccc(N3CCN(C(=O)OC(C)C)CC3)nc12  Cmax (mouse; plasma; oral; 10 mg/kg): 5200 nM
